Results from ChEMBL document CHEMBL4699593, “Identification of 2,4-Disubstituted Imidazopyridines as Hemozoin Formation Inhibitors with Fast-Killing Kinetics and In Vivo Efficacy in the Plasmodium falciparum NSG Mouse Model” (J Med Chem, 2020).
pIC50: −log10 of the molar value. Converted amounts (≈) assume the structure as drawn.

Columns and labels:
[1] = Aqueous solubility of compound in phosphate buffer saline at pH 6.5 incubated for 20 hrs under shaking condition by shake-flask method based HPLC-DAD analysis; assay type: physicochemical; details: phosphate buffered saline
How it was run: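 Equilibrium aqueous solubility was measured at pH 6.5 using a miniaturized shake-flask method.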

Plasmodium falciparum [2] = experiment: Antiplasmodial activity against multidrug-sensitive asexual blood stage Plasmodium falciparum NF54 strain assessed as reduction in parasite growth after 72 hrs by NBT reagent based LDH assay; assay type: functional, organism-based; details: NF54, 72 h
CHO = experiment: Cytotoxicity against CHO cells assessed as reduction in cell viability by MTT assay; assay type: cell-based, Cricetulus griseus; details: chinese hamster
How it was run: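 Cytotoxicity was measured in Chinese hamster ovary (CHO) cells and reported as CC50. The selectivity index is CC50 divided by NF54 IC50.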

Plasmodium falciparum [3] = experiment: Antiplasmodial activity against multidrug-resistant asexual blood stage Plasmodium falciparum K1 strain assessed as reduction in parasite growth after 72 hrs by NBT reagent based LDH assay; assay type: functional, organism-based; details: K1, 72 h
How it was run: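 Asexual blood-stage K1 (multidrug-resistant) parasites were read out by the parasite lactate dehydrogenase (pLDH) assay. […] Most individual values varied less than 2× (maximum 3×).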

[4] = target: Voltage-gated inwardly rectifying potassium channel KCNH2 (Homo sapiens, UniProt Q12809); experiment: Inhibition of human ERG by patch clamp method
Voltage-gated inwardly rectifying potassium channel KCNH2, sequence (Q12809 whole entry): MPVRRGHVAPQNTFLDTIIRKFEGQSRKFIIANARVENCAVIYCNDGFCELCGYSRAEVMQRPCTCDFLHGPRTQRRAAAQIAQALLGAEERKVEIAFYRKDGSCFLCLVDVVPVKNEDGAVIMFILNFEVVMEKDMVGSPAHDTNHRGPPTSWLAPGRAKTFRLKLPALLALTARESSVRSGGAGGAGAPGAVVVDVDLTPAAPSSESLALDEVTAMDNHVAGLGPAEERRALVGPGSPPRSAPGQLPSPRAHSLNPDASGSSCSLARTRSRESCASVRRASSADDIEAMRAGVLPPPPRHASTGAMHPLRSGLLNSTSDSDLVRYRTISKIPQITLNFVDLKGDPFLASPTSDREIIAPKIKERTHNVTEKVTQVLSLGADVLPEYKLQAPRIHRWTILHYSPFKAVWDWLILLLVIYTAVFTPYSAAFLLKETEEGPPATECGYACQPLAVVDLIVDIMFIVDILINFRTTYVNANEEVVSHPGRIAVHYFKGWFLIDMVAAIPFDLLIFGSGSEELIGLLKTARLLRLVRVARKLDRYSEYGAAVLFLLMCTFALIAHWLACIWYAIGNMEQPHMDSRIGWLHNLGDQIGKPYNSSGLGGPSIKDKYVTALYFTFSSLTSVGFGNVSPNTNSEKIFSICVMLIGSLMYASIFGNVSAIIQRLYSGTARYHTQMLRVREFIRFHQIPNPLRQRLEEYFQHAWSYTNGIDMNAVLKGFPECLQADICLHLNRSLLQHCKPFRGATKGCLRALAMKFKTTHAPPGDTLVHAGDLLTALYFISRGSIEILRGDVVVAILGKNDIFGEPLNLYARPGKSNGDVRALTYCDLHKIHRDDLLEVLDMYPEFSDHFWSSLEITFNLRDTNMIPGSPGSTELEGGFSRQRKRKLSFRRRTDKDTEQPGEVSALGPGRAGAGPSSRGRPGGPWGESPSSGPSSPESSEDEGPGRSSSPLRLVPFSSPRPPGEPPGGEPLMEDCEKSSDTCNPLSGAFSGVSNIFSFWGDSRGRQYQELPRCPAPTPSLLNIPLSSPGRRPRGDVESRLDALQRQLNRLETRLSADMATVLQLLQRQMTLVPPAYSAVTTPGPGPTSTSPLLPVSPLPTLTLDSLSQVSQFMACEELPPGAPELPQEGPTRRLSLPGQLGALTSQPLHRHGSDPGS

SMILES	solubility thermodynamic at 20 h [1] [µM]	pIC50 (Plasmodium falciparum [2])	CC50 (CHO) [µM]	pIC50 (Plasmodium falciparum [3])	pIC50 [4]
CN1CCN(CC2CCN(c3nccc4[nH]c(C5CCCC5)nc34)CC2)CC1	< 5	5.03	–	–	–
Fc1ccc(-c2nc3c(C4CCNCC4)nccc3[nH]2)cc1F	200 (≈ 62.9 µg/mL)	< 5.00	–	–	–
CN1CCN(C[C@@H]2CCCN(c3nccc4[nH]c(-c5cc(F)cc(F)c5)nc34)C2)CC1	145 (≈ 61.8 µg/mL)	7.55	3.2	6.89	–
CN1CCN(CC2CCN(c3nccc4[nH]c(-c5cc(F)cc(C(F)(F)F)c5)nc34)CC2)CC1	165 (≈ 78.6 µg/mL)	7.27	3.1	7.05	–
OCCN1CCN(c2nccc3[nH]c(-c4ccc(F)c(F)c4)nc23)CC1	95 (≈ 34.1 µg/mL)	6.24	–	5.85	–
CN1CCN(CC2CCN(c3nccc4[nH]c(-c5ccc(F)c(Cl)c5)nc34)CC2)CC1	155 (≈ 68.7 µg/mL)	> 7.92	0.85	7.60	–
Fc1ccc(-c2nc3c(N4CCC(N5CCNCC5)CC4)nccc3[nH]2)cc1C(F)(F)F	200 (≈ 89.7 µg/mL)	7.44	34	6.34	–
Fc1cc(F)cc(-c2nc3c(N4CCC(CN5CCNCC5)CC4)nccc3[nH]2)c1	190 (≈ 78.4 µg/mL)	7.42	20	6.62	–
C[C@@H]1CN(c2nccc3[nH]c(-c4ccc(F)c(F)c4)nc23)C[C@H](C)N1	190 (≈ 65.2 µg/mL)	7.12	6.5	6.35	–
O=C1CN(c2nccc3[nH]c(-c4ccc(F)c(F)c4)nc23)CCN1	< 5	< 5.00	–	–	–
CN1CCN([C@H]2CC[C@@H](Nc3nccc4[nH]c(-c5cc(F)cc(F)c5)nc34)CC2)CC1	200 (≈ 85.3 µg/mL)	6.80	14	6.51	–
Fc1ccc(-c2nc3c(N4CCN(c5ccccc5)CC4)nccc3[nH]2)cc1F	–	< 6.00	–	–	–
CN1CCN(C2CCN(c3nccc4[nH]c(-c5cccc(C#N)c5)nc34)CC2)CC1	–	6.96	16	6.24	–
CN1CCOC2(CCN(c3nccc4[nH]c(-c5cc(F)cc(F)c5)nc34)CC2)C1	175 (≈ 69.9 µg/mL)	6.74	32	6.49	–
CN1CCN(CC2CCN(c3nccc4c3nc(-c3cc(F)cc(F)c3)n4C)CC2)CC1	150 (≈ 66.1 µg/mL)	< 5.52	–	–	–
COC(=O)c1cccc(-c2nc3c(N4CCC(N5CCN(C)CC5)CC4)nccc3[nH]2)c1	–	7.10	34	6.55	–
CN1CCN(c2nccc3[nH]c(-c4cccc(OC(F)(F)F)c4)nc23)CC1	–	6.31	–	–	–
CN1CCN(C2CCN(c3nccc4[nH]c(-c5cc(F)cc(F)c5)cc34)CC2)CC1	–	–	–	–	5.40
CN1CCN(CC2CCN(c3nccc4[nH]c(-c5cccc(C(=O)N(C)C)c5)nc34)CC2)CC1	180 (≈ 83.1 µg/mL)	6.00	> 50	–	–
CN1CCN(C2CCN(c3nccc4[nH]c(C5CCCC5)nc34)CC2)CC1	170 (≈ 62.6 µg/mL)	< 5.00	–	–	–
Fc1ccc(-c2nc3c(N4CCN(CC(F)(F)F)CC4)nccc3[nH]2)cc1F	10 (≈ 3.97 µg/mL)	5.64	39	–	–
Fc1ccc(-c2nc3c(N4CCN5CCC4CC5)nccc3[nH]2)cc1F	200 (≈ 71.1 µg/mL)	7.10	28	6.37	–

SMILES	solubility thermodynamic at 20 h [1] [µM]	pIC50 (Plasmodium falciparum [2])	CC50 (CHO) [µM]	pIC50 (Plasmodium falciparum [3])	pIC50 [4]
Fc1ccc(-c2nc3c(N4CCN5CCCC5C4)nccc3[nH]2)cc1F (centres undefined)	120 (≈ 42.6 µg/mL)	6.66	32	6.32	–
Fc1ccc(-c2nc3c(N4CCCNCC4)nccc3[nH]2)cc1F	165 (≈ 54.3 µg/mL)	6.68	7.2	6.00	–
CN1CCCN(c2nccc3[nH]c(-c4cc(F)cc(F)c4)nc23)CC1	–	–	–	–	6.40
CN1CCOC2(CCN(c3nccc4[nH]c(-c5cc(F)cc(F)c5)cc34)CC2)C1	–	–	–	–	≥ 5.52
O=S1(=O)CCN(CC2CCN(c3nccc4[nH]c(-c5cc(F)cc(F)c5)nc34)CC2)CC1	< 5	5.85	> 50	–	–
CN1CCN(CC2CCN(c3nccc4[nH]c(-c5cccc(OCCN)c5)nc34)CC2)CC1	200 (≈ 89.9 µg/mL)	5.66	–	–	–
CN1CCN([C@H]2CC[C@H](Nc3nccc4[nH]c(-c5cc(F)cc(F)c5)nc34)CC2)CC1	200 (≈ 85.3 µg/mL)	6.89	11	6.62	–
CN1CCN(CC2CCN(c3ncnc4[nH]c(-c5cc(F)cc(F)c5)nc34)CC2)CC1	55 (≈ 23.5 µg/mL)	5.74	–	–	–
CN1CCN(CC2CCN(c3nccc4[nH]c(-c5cccc(C(=O)O)c5)nc34)CC2)CC1	195 (≈ 84.7 µg/mL)	< 5.00	> 50	–	–
CC(C)(C)N1CCN(CC2CCN(c3nccc4[nH]c(-c5cc(F)cc(F)c5)nc34)CC2)CC1	185 (≈ 86.7 µg/mL)	7.72	8.6	7.33	–
Fc1ccc(-c2nc3c(N4CCOCC4)nccc3[nH]2)cc1F	–	5.51	–	–	–
CN(C)C1CCN(c2nccc3[nH]c(-c4cccc(OC(F)(F)F)c4)nc23)CC1	180 (≈ 73 µg/mL)	6.85	–	6.72	–
Fc1cc(F)cc(-c2nc3c(N4CCC(CN5CCOCC5)CC4)nccc3[nH]2)c1	25 (≈ 10.3 µg/mL)	6.54	> 50	6.41	–
Fc1cc(F)cc(-c2nc3c(N4CCC(CN5CCC(F)(F)CC5)CC4)nccc3[nH]2)c1	< 5	6.70	26	6.51	–
C[C@@H]1CN(c2nccc3[nH]c(-c4ccc(F)c(F)c4)nc23)C[C@H](C)N1C	50 (≈ 17.9 µg/mL)	6.59	> 50	6.14	–
CN1CCN(C2CCN(c3nccc4[nH]c(-c5ccc(F)c(C(F)(F)F)c5)nc34)CC2)CC1	195 (≈ 90.2 µg/mL)	7.24	4.8	7.10	–
NCC1CCN(c2nccc3[nH]c(-c4cccc(OC(F)(F)F)c4)nc23)CC1	200 (≈ 78.3 µg/mL)	7.17	2.9	6.72	–
NC1CCN(c2nccc3[nH]c(-c4ccc(F)c(F)c4)nc23)CC1	200 (≈ 65.9 µg/mL)	6.96	8.2	6.04	–
CN1CCN(C2CCN(c3nccc4[nH]c(-c5cccc(S(C)(=O)=O)c5)nc34)CC2)CC1	190 (≈ 86.4 µg/mL)	6.35	> 50	5.82	–
CN1CCN(CC2CCN(c3nccc4[nH]c(-c5ccc(F)c(C(F)(F)F)c5)nc34)CC2)CC1	165 (≈ 78.6 µg/mL)	7.30	3.1	7.77	–
CN1CCN(CC2CCN(c3ccnc4[nH]c(-c5cc(F)cc(F)c5)nc34)CC2)CC1	< 5	6.28	–	–	–
CN1CCN(C[C@H]2CCCN(c3nccc4[nH]c(-c5cc(F)cc(F)c5)nc34)C2)CC1	200 (≈ 85.3 µg/mL)	7.14	7.9	6.77	–
